{"source": "ChEMBL document CHEMBL2062477", "about": "“Dual-Specificity Phosphatase CDC25A/B Inhibitor Identified from a Focused Library with Nonelectrophilic Core Structure” (ACS Med Chem Lett, 2012)", "key": {"[1]": {"target": "T1, Dual specificity protein phosphatase 1 (Homo sapiens, UniProt P28562)", "T1 sequence (P28562 whole entry)": "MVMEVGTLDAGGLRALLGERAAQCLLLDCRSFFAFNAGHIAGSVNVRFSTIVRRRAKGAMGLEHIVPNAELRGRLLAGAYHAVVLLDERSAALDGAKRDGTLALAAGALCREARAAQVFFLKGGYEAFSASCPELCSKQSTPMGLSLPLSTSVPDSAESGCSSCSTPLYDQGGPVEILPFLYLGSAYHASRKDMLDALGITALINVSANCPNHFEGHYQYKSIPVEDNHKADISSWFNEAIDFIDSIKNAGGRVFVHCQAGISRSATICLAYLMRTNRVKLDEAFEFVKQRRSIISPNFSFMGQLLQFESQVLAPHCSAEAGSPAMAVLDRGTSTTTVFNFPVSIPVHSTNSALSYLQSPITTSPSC", "assay": "Inhibition of MKP1"}, "[2]": {"assay": "Cell cycle arrest in mouse tsFT210 cells assessed as accumulation at G2/M phase by propidium iodide staining-based flow cytometric analysis", "type": "functional", "summary_of_the_method": "(§1)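 tsFT210 cells synchronized at G2 by 17 h at 39 °C, then released for 4 h at 32 °C with compound (5–50 μM) or DMSO vehicle; 100 nM nocodazole reference. Cell-cycle phase distribution, including sub-G1, determined by flow cytometry.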"}, "[3]": {"target": "T2, M-phase inducer phosphatase 3 (Homo sapiens, UniProt P30307)", "T2 sequence (P30307 whole entry)": "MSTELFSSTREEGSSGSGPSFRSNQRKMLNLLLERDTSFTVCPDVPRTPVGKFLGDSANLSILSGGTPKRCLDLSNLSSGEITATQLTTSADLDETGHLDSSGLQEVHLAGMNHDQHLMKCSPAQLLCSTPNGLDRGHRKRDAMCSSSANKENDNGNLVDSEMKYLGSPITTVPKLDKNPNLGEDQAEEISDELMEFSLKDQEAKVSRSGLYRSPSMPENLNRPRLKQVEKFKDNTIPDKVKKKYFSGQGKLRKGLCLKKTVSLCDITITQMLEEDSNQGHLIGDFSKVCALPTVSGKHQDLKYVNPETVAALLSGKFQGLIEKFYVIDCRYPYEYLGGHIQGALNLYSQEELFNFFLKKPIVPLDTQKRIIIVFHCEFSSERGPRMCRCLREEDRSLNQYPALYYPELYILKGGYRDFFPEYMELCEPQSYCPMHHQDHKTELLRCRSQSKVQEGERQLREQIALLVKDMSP", "assay": "Inhibition of CDC25C"}, "[4]": {"target": "Dual specificity protein phosphatase 3 (Homo sapiens, UniProt P51452)", "sequence (P51452 whole entry)": "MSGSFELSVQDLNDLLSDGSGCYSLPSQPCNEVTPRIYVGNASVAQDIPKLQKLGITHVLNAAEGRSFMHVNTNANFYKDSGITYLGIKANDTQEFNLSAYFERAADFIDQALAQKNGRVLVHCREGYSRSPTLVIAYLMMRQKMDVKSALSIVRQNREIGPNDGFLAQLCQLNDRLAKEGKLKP", "assay": "Inhibition of VHR"}, "tsFT210 [5]": {"test_system": "tsFT210", "assay": "Inhibition of CDC25 in mouse tsFT210 cells assessed as hyperphosphorylation of CDK1 protein by Western blot analysis", "type": "cell-based", "summary_of_the_method": "(§2)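 G2-arrested tsFT210 cells (39 °C, 17 h) released at 32 °C for 4 h with compound or vehicle; CDK1 phosphorylation status and total CDK1 assessed by Western blotting.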"}, "[6]": {"target": "T3, M-phase inducer phosphatase 1 (Homo sapiens, UniProt P30304)", "T3 sequence (P30304 whole entry)": "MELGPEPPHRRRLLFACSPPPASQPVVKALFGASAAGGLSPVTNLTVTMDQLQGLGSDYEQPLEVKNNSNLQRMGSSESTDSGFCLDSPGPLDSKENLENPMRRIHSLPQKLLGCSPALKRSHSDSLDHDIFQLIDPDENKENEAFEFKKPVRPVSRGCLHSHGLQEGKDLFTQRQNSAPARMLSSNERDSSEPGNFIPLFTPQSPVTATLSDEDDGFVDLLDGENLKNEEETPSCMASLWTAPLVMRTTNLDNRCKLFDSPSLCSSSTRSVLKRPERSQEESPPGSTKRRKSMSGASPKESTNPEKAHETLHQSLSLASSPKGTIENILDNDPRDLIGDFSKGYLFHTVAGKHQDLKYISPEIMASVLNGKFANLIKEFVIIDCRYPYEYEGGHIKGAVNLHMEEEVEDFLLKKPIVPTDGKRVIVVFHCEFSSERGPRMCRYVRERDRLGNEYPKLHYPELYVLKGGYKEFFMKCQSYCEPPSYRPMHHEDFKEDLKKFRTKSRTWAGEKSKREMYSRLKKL", "assay": "Inhibition of CDC25A"}, "[7]": {"target": "T3, M-phase inducer phosphatase 1", "assay": "Inhibition of CDC25A in presence of 2 mM DTT", "summary_of_the_method": "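In vitro inhibition of purified CDC25A or CDC25B with DTT concentration in the assay buffer varied.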"}, "[8]": {"target": "T4, Dual specificity protein phosphatase 6 (Homo sapiens, UniProt Q16828)", "T4 sequence (Q16828 whole entry)": "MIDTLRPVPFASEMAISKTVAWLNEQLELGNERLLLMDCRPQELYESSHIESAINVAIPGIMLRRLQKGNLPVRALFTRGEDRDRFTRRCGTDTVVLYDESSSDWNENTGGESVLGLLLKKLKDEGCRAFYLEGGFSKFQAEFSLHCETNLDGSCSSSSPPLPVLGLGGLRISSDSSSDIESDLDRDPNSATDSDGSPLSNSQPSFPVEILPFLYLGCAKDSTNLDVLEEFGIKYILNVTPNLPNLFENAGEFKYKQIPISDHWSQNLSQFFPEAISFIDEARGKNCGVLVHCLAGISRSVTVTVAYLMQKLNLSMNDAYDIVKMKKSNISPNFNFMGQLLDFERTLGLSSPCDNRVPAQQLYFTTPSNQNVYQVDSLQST", "assay": "Inhibition of MKP3"}, "tsFT210 [9]": {"test_system": "tsFT210", "assay": "Induction of ROS generation in mouse tsFT210 cells at 50 uM at 32 degC for 30 min measured by flow cytometric analysis pretreated with H2DCFDA at 39 degC"}, "tsFT210 [10]": {"test_system": "tsFT210", "assay": "Induction of apoptosis in mouse tsFT210 cells assessed as increase in subG1 population at 50 uM after 17 hrs by propidium iodide staining-based flow cytometric analysis", "type": "functional, cell-based", "settings": "in the assay text read “after 4 hrs” for “after 17 hrs”", "summary_of_the_method": "as §1"}, "[11]": {"target": "T5, Tyrosine-protein phosphatase non-receptor type 1 (Homo sapiens, UniProt P18031)", "T5 sequence (P18031 whole entry)": "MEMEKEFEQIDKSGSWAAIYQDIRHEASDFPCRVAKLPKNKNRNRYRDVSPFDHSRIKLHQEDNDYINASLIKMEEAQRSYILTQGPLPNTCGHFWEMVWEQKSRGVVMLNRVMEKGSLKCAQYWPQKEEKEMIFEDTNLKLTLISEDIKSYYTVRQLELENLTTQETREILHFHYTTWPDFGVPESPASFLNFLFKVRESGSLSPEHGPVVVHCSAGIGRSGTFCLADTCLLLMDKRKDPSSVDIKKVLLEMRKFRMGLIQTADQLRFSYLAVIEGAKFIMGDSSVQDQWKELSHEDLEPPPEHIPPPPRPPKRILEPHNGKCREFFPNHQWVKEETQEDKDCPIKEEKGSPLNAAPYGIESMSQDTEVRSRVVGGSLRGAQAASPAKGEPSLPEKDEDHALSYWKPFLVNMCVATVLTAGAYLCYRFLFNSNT", "assay": "Inhibition of PTP1B"}, "[12]": {"target": "T6, M-phase inducer phosphatase 2 (Homo sapiens, UniProt P30305)", "T6 sequence (P30305 whole entry)": "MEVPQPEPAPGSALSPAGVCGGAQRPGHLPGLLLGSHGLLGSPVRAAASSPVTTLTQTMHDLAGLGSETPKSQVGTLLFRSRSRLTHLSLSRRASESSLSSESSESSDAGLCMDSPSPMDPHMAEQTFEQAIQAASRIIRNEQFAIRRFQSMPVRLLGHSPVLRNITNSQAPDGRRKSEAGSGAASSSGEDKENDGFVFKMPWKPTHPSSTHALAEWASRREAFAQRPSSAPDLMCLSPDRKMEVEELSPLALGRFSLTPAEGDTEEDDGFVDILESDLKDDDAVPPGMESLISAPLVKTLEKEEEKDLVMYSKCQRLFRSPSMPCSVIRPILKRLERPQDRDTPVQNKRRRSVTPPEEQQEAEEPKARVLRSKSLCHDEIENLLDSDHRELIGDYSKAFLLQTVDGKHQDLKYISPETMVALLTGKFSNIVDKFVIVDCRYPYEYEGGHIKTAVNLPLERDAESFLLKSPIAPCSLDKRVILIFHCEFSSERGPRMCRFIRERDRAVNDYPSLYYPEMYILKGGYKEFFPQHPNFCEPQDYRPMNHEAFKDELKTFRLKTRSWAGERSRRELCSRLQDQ", "assay": "Inhibition of CDC25B"}, "[13]": {"assay": "Cell cycle arrest in mouse tsFT210 cells assessed as accumulation at G2/M phase at 5 to 50 uM by propidium iodide staining-based flow cytometric analysis", "type": "functional", "summary_of_the_method": "as §1"}, "tsFT210 [14]": {"test_system": "tsFT210", "assay": "Inhibition of CDC25 in mouse tsFT210 cells assessed as hyperphosphorylation of CDK1 protein at 50 uM by Western blot analysis", "type": "cell-based", "summary_of_the_method": "as §2"}, "HL-60": {"test_system": "HL-60", "assay": "cells", "settings": "Homo sapiens, HL-60, 48 h"}}, "note": "Active and inactive are the calls of the source. No cut-off for these calls is given here."}
{"smiles": "CCCCCCCCCCCCCCC/C(NCc1ccccc1)=C1/C(=O)OC(CO)C1=O", "note": "(stereo not given)", "values": [{"measurement": "IC50", "setting": "[1]", "result": "> 100", "unit": "µM"}, {"measurement": "Activity", "setting": "[2]", "result": "Dose-dependent effect"}, {"measurement": "IC50", "setting": "[3]", "result": "> 100", "unit": "µM"}, {"measurement": "IC50", "setting": "[4]", "result": 11.4, "unit": "µM"}, {"measurement": "inhibition", "setting": "tsFT210 [5]", "result": "Dose-dependent effect"}, {"measurement": "IC50", "setting": "[6]", "result": 16.6, "unit": "µM"}, {"measurement": "IC50", "setting": "[7]", "result": 16.6, "unit": "µM"}, {"measurement": "IC50", "setting": "[8]", "result": "> 100", "unit": "µM"}, {"measurement": "Activity", "setting": "tsFT210 [9]", "result": "inactive"}, {"measurement": "Activity", "setting": "tsFT210 [10]", "result": "inactive"}, {"measurement": "IC50", "setting": "[11]", "result": "> 100", "unit": "µM"}, {"measurement": "IC50", "setting": "[12]", "result": 8.42, "unit": "µM"}]}
{"smiles": "CCCCCCCCCCCCCCCC(NCc1cccc(C)c1)=C1C(=O)OC(CO)C1=O", "note": "(mixture of isomers)", "values": [{"measurement": "IC50", "setting": "[1]", "result": "> 100", "unit": "µM"}, {"measurement": "Activity", "setting": "[13]", "result": "inactive"}, {"measurement": "IC50", "setting": "[3]", "result": "> 100", "unit": "µM"}, {"measurement": "IC50", "setting": "[4]", "result": 1.63, "unit": "µM"}, {"measurement": "inhibition", "setting": "tsFT210 [14]", "result": "inactive"}, {"measurement": "IC50", "setting": "[6]", "result": "> 100", "unit": "µM"}, {"measurement": "IC50", "setting": "[8]", "result": "> 100", "unit": "µM"}, {"measurement": "Activity", "setting": "tsFT210 [9]", "result": "inactive"}, {"measurement": "Activity", "setting": "tsFT210 [10]", "result": "inactive"}, {"measurement": "IC50", "setting": "[11]", "result": "> 100", "unit": "µM"}, {"measurement": "IC50", "setting": "[12]", "result": "> 100", "unit": "µM"}]}
{"smiles": "CCCCCCCCCCCCCCCC(NCc1ccccc1O)=C1C(=O)OC(CO)C1=O", "note": "(mixture of isomers)", "values": [{"measurement": "IC50", "setting": "[1]", "result": "> 100", "unit": "µM"}, {"measurement": "Activity", "setting": "[2]", "result": "Dose-dependent effect"}, {"measurement": "IC50", "setting": "[3]", "result": "> 100", "unit": "µM"}, {"measurement": "IC50", "setting": "[4]", "result": 24.9, "unit": "µM"}, {"measurement": "IC50", "setting": "HL-60", "result": 2.44, "unit": "µM"}, {"measurement": "inhibition", "setting": "tsFT210 [5]", "result": "Dose-dependent effect"}, {"measurement": "IC50", "setting": "[6]", "result": 13.5, "unit": "µM"}, {"measurement": "IC50", "setting": "[7]", "result": 13.5, "unit": "µM"}, {"measurement": "IC50", "setting": "[8]", "result": "> 100", "unit": "µM"}, {"measurement": "Activity", "setting": "tsFT210 [9]", "result": "inactive"}, {"measurement": "Activity", "setting": "tsFT210 [10]", "result": "inactive"}, {"measurement": "IC50", "setting": "[11]", "result": "> 100", "unit": "µM"}]}
